# According to article PMC5837702 (Toxicological Sciences, 2017):
# Several values for one entry are separate records, joined by “and”; a condition that tells them apart may be missing. Equal values may be shown once. Entries after “also recorded” stand apart in the source; their conditions may differ.
# Tests used:
# [1] = system: Salmonella Typhimurium TA98; assay: Bacterial reverse mutation test; type: cell-based; settings: for Induction of revertant colonies compared with vehicle control: absence of metabolic activation; for Induction of revertants: presence of S9
# [2] = system: Balb/c 3T3 clone A31-1-1 cells; assay: BALB/c 3T3 cell transformation assay; type: cell-based; settings: for Induction of foci / cell transformation: concentrations of up to 50 µM
# [3] = system: mouse fibroblast C3H/M2 cells; settings: ref Pfau etal., 1999, cited from earlier work; for Malignant transformation: in the presence of rat-liver S9; for Cell transformation: without metabolic activation
# [4] = system: complex human gut microbiota; assay: MelQx transformation by complex human colon microbiota; type: in vitro ADME; settings: absence of glycerol, 100 μM MelQx, 37 °C, 72 h
# Procedure, shortened: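 Faecal microbiota from a healthy person were immobilised in gellan-xanthan gel beads under strict anaerobiosis and inoculated (30% v/v) into a proximal-colon reactor (37 °C, pH 5.7). It was linked to a distal-colon reactor (37 °C, pH 6.8). PC and DC effluents seeded triplicate mYCFA batch fermentations. Supernatants were alkalinised with Na2CO3, extracted thrice with ethyl acetate, concentrated and analysed by LC-ESI-MS2.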
# bacteria [5] = settings: cited from earlier work; for Mutagenic activity: 1 µg/plate, similar experimental conditions, ref Vanhaecke etal., 2008b
# L. reuteri ATCC 55730 = assay: Microbial MelQx transformation in mYCFA with glycerol; type: in vitro ADME, Lactobacillus reuteri; settings: 100 µM MelQx, anaerobic, 37 °C, 3 days
# [6] = system: human colon epithelial cells (HCEC); assay: Cytotoxicity, CellTiter-Glo luminescent cell viability assay; type: cell-based; settings: for LOAEL / NOAEL / BMD5 / BMD10 / BMDU5 / BMDL10 / BMDL5 / BMDU10 / IC50: 24 h; for BMD5: 5% benchmark dose; for BMD10: 10% benchmark dose; for BMDU5: highest benchmark dose upper bound, Hill models; for BMDU5 / BMDL5: 5% response; for BMDL10: lower bound; for BMDL10 / BMDU10: 10% response; for BMDL5: lowest benchmark dose lower bound, exponential models; for BMDU10: upper bound; for IC10 (95% CI): mean of 3 experiments; for IC50: Homo sapiens, read-out: IC50 (95% CI)
# L. rossiae DSM 15184 = assay: Microbial MelQx transformation in mYCFA with glycerol; type: in vitro ADME, Lactobacillus rossiae; settings: 100 µM MelQx, anaerobic, 37 °C, 3 days
# [7] = Stability of MelQx-M1 under Ames assay conditions; type: in vitro ADME; settings: 10% rat liver S9, 1 µM, 30 min, 37 °C
# [8] = system: human colon epithelial cells from a different origin; settings: in presence of sulfotransferases; ref Herbst etal. (2006); cited from earlier work
# rat intestinal tissues = settings: ref Nicken etal., 2015; cited from earlier work
# bacteria [9] = assay: Ames test; type: cell-based; settings: 1 µg/plate, expectation of the authors
# BALB/c 3T3 cells = settings: non-cytotoxic concentrations; ref Nicken etal., 2015; cited from earlier work
# [10] = −S9, dose 5 µg/plate, positive control
# [11] = +S9, dose 0.08 µM (0.01 µg/plate)
# [12] = +S9, dose 0.2 µM (0.23 µM in text; 0.03 µg/plate MelQx, 0.04 MelQx-M1)
# [13] = +S9, dose 0.8 µM (0.11 µg/plate MelQx, 0.13 MelQx-M1)
# [14] = +S9, dose 2.3 µM (0.32 µg/plate MelQx, 0.40 MelQx-M1)
# [15] = +S9, dose 7.7 µM (1.1 µg/plate MelQx, 1.3 MelQx-M1)
# [16] = −S9, dose 0.08 µM (0.01 µg/plate)
# [17] = −S9, dose 0.2 µM (0.03 µg/plate MelQx, 0.04 MelQx-M1)
# [18] = −S9, dose 0.8 µM (0.11 µg/plate MelQx, 0.13 MelQx-M1)
# [19] = −S9, dose 2.3 µM (0.32 µg/plate MelQx, 0.40 MelQx-M1)
# [20] = −S9, dose 7.7 µM (1.1 µg/plate MelQx, 1.3 MelQx-M1)
# [21] = 0.1 µM, 72 h exposure, n = 9–10
# [22] = 0.5 µM, 72 h exposure, n = 9–10
structure (smiles),measurement,setting,value
"O=[N+]([O-])c1ccc2c(c1)Cc1ccccc1-2 [2-nitrofluorene, 2-Nitrofluorene]",Mutagenic activity,[1]; [10],616 ± 18 revertants/plate
Cc1ccc2cc3c(ccc4ccccc43)c3c2c1CC3 [3-methylcholanthrene],Number of foci per plate,"[2]; 15 µM, positive control","Medium (control), 0.1% DMSO, 15 µM 3-methylcholanthrene (MCA, positive control) induced 0.2 ± 0.4, 0 ± 0, and 14.1 ± 4.5 foci per plate, respectively. NT, not tested in this study. Data are displayed as mean ± SD (n = 9–10)."
"Nc1ccc([N+](=O)[O-])cc1N [4-NPD, 4-nitro-o-phenylenediamine]",Mutagenic activity,[1]; [10],695 ± 5 revertants/plate
"Cn1c(N)nc2c3cccnc3ccc21 [IQ, 2-amino-3-methylimidazo[4,5-f]quinoline]",Malignant transformation,[3],all induced malignant transformation
same,Cell transformation,[3],none of the HCAs induced cell transformation
"Cc1cnc2ccc3c(nc(N)n3C)c2n1 [MelQx, 2-Amino-3,8-dimethylimidazo[4,5-f]quinoxaline]",Mutagenic activity,[1]; [11],352 ± 4 revertants/plate
same,Mutagenic activity,[1]; [12],980 ± 20 revertants/plate
same,Mutagenic activity,[1]; [13],1264 ± 38 revertants/plate
same,Mutagenic activity,[1]; [14],1449 ± 132 revertants/plate
same,Mutagenic activity,[1]; [15],>1500 revertants/plate
same,Mutagenic activity,"[1]; +S9, dose 23–769 µM (3.2–107 µg/plate)",>1500 revertants/plate
same,Induction of revertant colonies compared with vehicle control,[1],did not induce a significantly higher number of revertant colonies
same,Induction of revertants,[1],induced a significant and concentration-dependent increase of the number of revertants
same,Mutagenic activity,[1]; [16],23 ± 1 revertants/plate
same,Mutagenic activity,[1]; [17],21 ± 2 revertants/plate
same,Mutagenic activity,[1]; [18],20 ± 1 revertants/plate
same,Mutagenic activity,[1]; [19],21 ± 1 revertants/plate
same,Mutagenic activity,[1]; [20],20 ± 1 revertants/plate
same,Mutagenic activity,"[1]; −S9, dose 23–769 µM (3.2–107 µg/plate)",21–22 revertants/plate
same,Transformation of MelQx to MelQx-M1,[4],no transformation
same,Mutagenicity relative to PhIP,"bacteria [5]; Ames test, ref Pfau etal., 1999",about 10 times
same,Number of foci per plate,[2]; [21],0.1 ± 0.3
same,Number of foci per plate,[2]; [22],0.5 ± 0.7
same,Number of foci per plate,"[2]; 5 µM, 72 h exposure, n = 9–10",0.1 ± 0.3
same,Number of foci per plate,"[2]; 10 µM, 72 h exposure, n = 9–10",0.6 ± 0.7
same,Number of foci per plate,"[2]; 50 µM, 72 h exposure, n = 9–10",0.6 ± 1.2
same,Induction of foci / cell transformation,[2],neither MelQx nor MelQx-M1 induced a significant amount of foci; also recorded: no detectable cell transformation
same,Transformation efficiency on the basis of peak area (LC-ESI-MS2),L. reuteri ATCC 55730,87% ± 0.9%
same,LOAEL,[6],50 µM
same,NOAEL,[6],10 µM
same,BMD5,[6],26.5 µM
same,BMD10,[6],55.2 µM
same,BMDU5,[6],55.8 µM
same,BMDL10,[6],8.8 µM
same,BMDL5,[6],4.1 µM
same,BMDU10,[6],87.6 µM
same,Concentrations that reduced cell viability,[6]; 24 h exposure,≥ 50 µM
same,IC10 (95% CI),[6]; 24 h exposure,52 (31–87) µM
same,IC50,[6],272 µM
same,Malignant transformation,[3],all induced malignant transformation
same,Cell transformation,[3],none of the HCAs induced cell transformation
same,Transformation efficiency on the basis of peak area (LC-ESI-MS2),L. rossiae DSM 15184,72% ± 1.5%
"Cc1cnc2ccc3c(c2n1)N1CCC(O)N=C1N3C (stereo not drawn) [MelQx-M1, 9-hydroxyl-2,7-dimethyl-7,9,10,11-tetrahydropyrimido[2′,1′:2,3]imidazo[4,5-f]quinoxaline]",Mutagenic activity,[1]; [11],44 ± 1 revertants/plate
same,Mutagenic activity,[1]; [12],66 ± 5 revertants/plate
same,Mutagenic activity,[1]; [13],182 ± 13 revertants/plate
same,Mutagenic activity,[1]; [14],358 ± 4 revertants/plate
same,Mutagenic activity,[1]; [15],770 ± 7 revertants/plate
same,Mutagenic activity,"[1]; +S9, dose 23 µM (4.0 µg/plate)",1000 ± 20 revertants/plate
same,Mutagenic activity,"[1]; +S9, dose 77–769 µM (14–135 µg/plate)",>1500 revertants/plate
same,Induction of revertant colonies compared with vehicle control,[1],did not induce a significantly higher number of revertant colonies
same,Mutagenic activity relative to MelQx in terms of revertants/plate,[1]; after microbial transformation of MelQx to MelQx-M1,3%–26%
same,Induction of revertants,[1],induced a significant and concentration-dependent increase of the number of revertants
same,Mutagenic activity,[1]; [16],21 ± 1 revertants/plate
same,Mutagenic activity,[1]; [17],21 ± 1 revertants/plate
same,Mutagenic activity,[1]; [18],21 ± 1 revertants/plate
same,Mutagenic activity,[1]; [19],22 ± 2 revertants/plate
same,Mutagenic activity,[1]; [20],31 ± 2 revertants/plate
same,Mutagenic activity,"[1]; −S9, dose 23 µM (4.0 µg/plate)",32 ± 3 revertants/plate
same,Mutagenic activity,"[1]; −S9, dose 77–769 µM (14–135 µg/plate)",41–54 revertants/plate
same,Number of foci per plate,[2]; [21],1.1 ± 1.2
same,Number of foci per plate,[2]; [22],0.1 ± 0.3
same,Number of foci per plate,"[2]; 1 µM, 72 h exposure, n = 9–10",0.5 ± 0.7
same,Number of foci per plate,"[2]; 2 µM, 72 h exposure, n = 9–10",0.1 ± 0.3
same,Number of foci per plate,"[2]; 3 µM, 72 h exposure, n = 9–10",0.1 ± 0.3
same,Number of foci per plate,"[2]; 4 µM, 72 h exposure, n = 9–10",0.2 ± 0.4
same,Number of foci per plate,"[2]; 5 µM, 72 h exposure, n = 9–10",0 ± 0
same,Number of foci per plate,"[2]; 6 µM, 72 h exposure, n = 9–10",0.6 ± 0.8
same,Number of foci per plate,"[2]; 7 µM, 72 h exposure, n = 9–10",0.7 ± 1.5
same,Number of foci per plate,"[2]; 10 µM, 72 h exposure, n = 9–10",1.4 ± 2.2
same,Number of foci per plate,"[2]; 50 µM, 72 h exposure, n = 9–10",0 ± 0
same,Induction of foci / cell transformation,[2],neither MelQx nor MelQx-M1 induced a significant amount of foci; also recorded: no detectable cell transformation
same,Stability in the presence of S9,[7],generation of small amounts of MelQx as a decomposition product
same,LOAEL,[6],350 µM
same,NOAEL,[6],200 µM
same,BMD5,[6],262.2 µM
same,BMD10,[6],334.6 µM
same,BMDU5,[6],334 µM and 333.7 µM
same,BMDL10,[6],272.8 µM
same,BMDL5,[6],204 µM and 204.1 µM
same,BMDU10,[6],366.1 µM
same,IC10 (95% CI),[6]; 24 h exposure,316 (285–351) µM
same,IC50,[6],617 µM
"Cn1c(NO)nc2ncc(-c3ccccc3)cc21 [N-OH-PhIP, 2-hydroxyamino-1-methyl-6-phenylimidazo[4,5-b]pyridine]",Malignant transformation,[8],induced malignant transformation
"Cn1c(N)nc2ncc(-c3ccccc3)cc21 [PhIP, 2-amino-1-methyl-6-phenylimidazo[4,5-b]pyridine]",Mutagenic activity,bacteria [5],1700 revertants/µg
same,Malignant transformation,[3],all induced malignant transformation
same,Cell transformation,[3],none of the HCAs induced cell transformation
"C[n+]1c2n(c3ncc(-c4ccccc4)cc31)CCC(O)N2.[Cl-] (stereo not drawn) [PhIP-M1, 7-hydroxy-5-methyl-3-phenyl-6,7,8,9-tetrahydropyrido[3’,2’:4,5]imidazo[1,2-a]pyrimidin-5-ium chloride]",Cytotoxicity,rat intestinal tissues,not being cytotoxic
same,Expected mutagenic activity,bacteria [9],50 revertants/µg
same,Mutagenic activity,bacteria [5],46 ± 2 revertants/µg
same,Malignant transformation of BALB/c 3T3 cells,BALB/c 3T3 cells,did not induce malignant transformation; also recorded: does not induce cell transformation
